Measurements from ChEMBL document CHEMBL1126169, “8-Polycycloalkyl-1,3-dipropylxanthines as potent and selective antagonists for A1-adenosine receptors” (J Med Chem, 1992).

Legend:
Adenosine receptor A1 [1] = target: T1, Adenosine receptor A1 (Cavia porcellus, UniProt P47745); experiment: Binding affinity against adenosine A1 receptor using N6-[3H]cyclohexyladenosine as radioligand in guinea pig forebrain membranes; type: cell membranes, Brain membranes
T1 sequence (P47745 whole entry): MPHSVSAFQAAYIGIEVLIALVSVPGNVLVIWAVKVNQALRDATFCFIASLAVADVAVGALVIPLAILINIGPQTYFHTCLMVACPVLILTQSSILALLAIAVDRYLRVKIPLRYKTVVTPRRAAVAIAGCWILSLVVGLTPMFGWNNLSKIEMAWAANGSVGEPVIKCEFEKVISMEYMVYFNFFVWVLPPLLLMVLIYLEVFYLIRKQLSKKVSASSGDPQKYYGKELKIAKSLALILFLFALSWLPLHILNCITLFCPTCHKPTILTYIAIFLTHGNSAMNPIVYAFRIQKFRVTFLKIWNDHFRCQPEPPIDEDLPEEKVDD

Adenosine A2 receptor [2] = target: T2, Adenosine A2 receptor (Rattus norvegicus, UniProt P29276+P30543); experiment: Binding affinity against adenosine A2 receptor using N-[3H]-ethyladenosin-5''-uronamide as radioligand in rat striatal membranes.; type: cell membranes
[3] = target: Adenosine receptor A1 (Rattus norvegicus) (UniProt P25099); experiment: Binding affinity against adenosine A1 receptor using N6-[3H]cyclohexyladenosine as radioligand in rat brain membranes
Adenosine receptor A1 [4] = target: T1, Adenosine receptor A1; experiment: Inhibition of N6-[3H]cyclohexyladenosine binding to guinea pig forebrain membrane Adenosine A1 receptor
Adenosine receptor A1 [5] = target: T3, Adenosine receptor A1 (Rattus norvegicus, UniProt P25099); experiment: Binding affinity against Adenosine A1 receptor using N6-[3H]cyclohexyladenosine in rat brain membranes; type: cell membranes
T3 sequence (P25099 whole entry): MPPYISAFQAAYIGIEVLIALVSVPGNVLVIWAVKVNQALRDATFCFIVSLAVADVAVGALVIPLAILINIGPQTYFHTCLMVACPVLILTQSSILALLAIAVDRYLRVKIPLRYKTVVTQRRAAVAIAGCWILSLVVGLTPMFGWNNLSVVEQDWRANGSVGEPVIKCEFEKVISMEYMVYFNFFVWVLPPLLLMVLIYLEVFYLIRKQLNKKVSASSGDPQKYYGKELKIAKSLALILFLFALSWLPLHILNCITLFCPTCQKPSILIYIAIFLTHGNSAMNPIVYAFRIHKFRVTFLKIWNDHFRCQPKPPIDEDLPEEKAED
In short: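 Rat forebrain membranes were prepared like the guinea pig tissue. Tissue was homogenized in ice-cold 50 mM Tris-HCl pH 7.7, centrifuged at 50000g and washed. It was treated with ADA (2.0 units/mL) for 30 min at 37 °C, then used at 10 mg tissue/mL. Duplicate curves used five or more concentrations; IC50 from logit-log plots was converted to Ki by Cheng-Prusoff.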

Adenosine A2 receptor [6] = target: T2, Adenosine A2 receptor; experiment: Binding affinity against Adenosine A2 receptor using N-[3H]-ethyladenosin-5''-uronamide in rat striatal membranes; type: cell membranes, Striatum, Membrane
[7] = Binding affinity against adenylate cyclase using N-[3H]-ethyl adenosine-5-uronamide as radioligand in human platelet membranes; type: cell membranes
[8] = Inhibitory activity against adenylate cyclase using (R)-N6-(2-[3H]-phenyl-1-methylethyladenosine as radioligand in rat adipocytes; type: cell-based
Adenosine receptor A1 [9] = target: T1, Adenosine receptor A1; experiment: Binding affinity against Adenosine A1 receptor using N6-[3H]cyclohexyladenosine in guinea pig forebrain membranes; type: cell membranes, Brain membranes
In short: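 Guinea pig forebrain membranes in 50 mM Tris-HCl pH 7.7, pretreated with adenosine deaminase (2.0 units/mL, 30 min, 37 °C), 10 mg tissue per tube. Incubated with 1.1 nM [3H]cyclohexyladenosine, final DMSO <0.9%, for 90 min at 25 °C, then GF/C filtration and scintillation counting. Nonspecific binding defined with 10 µM R-PIA.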

Adenosine receptor A1 [10] = target: T1, Adenosine receptor A1; experiment: Binding affinity against Adenosine A1 receptor using N6-[3H]cyclohexyladenosine in guinea pig membranes; type: cell membranes

SMILES | Ki (Adenosine receptor A1 [1]) [nM] | Ki (Adenosine A2 receptor [2]) [nM] | also measured
CCCCn1c(=O)c2nc(C34CC5CC(CC3C5)C4)[nH]c2n(CCCC)c1=O | 10 | – | –
CCCn1c(=O)c2nc(-c3cnsn3)[nH]c2n(CCC)c1=O | – | > 10000 | –
CCCn1c(=O)c2nc(-c3cccn3C)[nH]c2n(CCC)c1=O | 140 | 6000 | –
CCCn1c(=O)c2nc(-c3nn[nH]n3)[nH]c2n(CCC)c1=O | > 10000 | > 100000 | –
CCCn1c(=O)c2[nH]c(C[C@H]3CC4CCC3C4)nc2n(CCC)c1=O (some centres not stated) | 80 | – | –
OC[C@H]1OC(n2cnc3c(NCC4CC4)ncnc32)[C@H](O)[C@@H]1O (some centres not stated) | – | – | Ki [3]: 0.75 nM
CC(C)(C)CNc1ncnc2c1ncn2C1O[C@H](CO)[C@@H](O)[C@H]1O (some centres not stated) | 17 | – | –
OC[C@H]1O[C@@H](n2cnc3c(NC4CC5CCC4C5)ncnc32)[C@H](O)[C@@H]1O (some centres not stated) | – | – | Ki (Adenosine receptor A1 [4]): 0.7 nM; Ki (Adenosine receptor A1 [5]): 0.91 nM
CCCn1c(=O)[nH]c(=O)c2[nH]c(C34CC5CC(CC3C5)C4)nc21 | – | – | Ki (Adenosine A2 receptor [6]): > 100000 nM; Ki (Adenosine receptor A1 [4]): 370 nM
Cn1c(=O)c2[nH]cnc2n(C)c1=O | – | – | Kb [7]: 5700 nM; Kb [8]: 4800 nM
CCCn1c(=O)c2nc(-c3ccco3)[nH]c2n(CCC)c1=O | 560 | 530 | –
CCCn1c(=O)c2nc(-c3cnns3)[nH]c2n(CCC)c1=O | – | – | Ki (Adenosine receptor A1 [9]): 4400 nM; Ki (Adenosine A2 receptor [6]): > 10000 nM
CCCn1c(=O)c2nc(C(C)(C)C)[nH]c2n(CCC)c1=O | 31 | 2300 | –
CCCn1c(=O)c2nc([C@@H]3CC4C=CC3C4)[nH]c2n(CCC)c1=O (some centres not stated) | 4.3 | 480 | –
CCCn1c(=O)c2nc(C(O)(CC)CC)[nH]c2n(CCC)c1=O | 170 | 12000 | –
CCCn1c(=O)c2nc(CC(C)(C)C)[nH]c2n(CCC)c1=O | 49 | 6000 | –
CCCn1c(=O)c2nc(C3(C)CCCCC3)[nH]c2n(CCC)c1=O | 11 | 1200 | –
CC[C@@H](C)Nc1ncnc2c1ncn2[C@@H]1O[C@H](CO)[C@@H](O)[C@H]1O | – | – | Ki (Adenosine receptor A1 [4]): 1.3 nM
CCCn1c(=O)c2nc(C3C(C)(C)CCC3(C)C)[nH]c2n(CCC)c1=O | – | > 100000 | –
CCCn1c(=O)c2nc(C3Cc4ccccc4C3)[nH]c2n(CCC)c1=O | 220 | 1700 | –
CCCn1c(=O)c2[nH]c(C34C[C@H]5C[C@@H](C3)C[C@@H](C4)C5)nc2n(CCC)c1=O | 13 | – | –
CC(C)Nc1ncnc2c1ncn2[C@@H]1O[C@H](CO)[C@@H](O)[C@H]1O | 1.9 | – | –
CCCn1c(=O)c2nc(CC3CC3)[nH]c2n(CCC)c1=O | 120 | 1200 | –
CCCn1c(=O)c2nc[nH]c2n(CCC)c1=O | – | – | Ki (Adenosine receptor A1 [10]): 1000 nM; Ki (Adenosine receptor A1 [4]): 1400 nM; Kb [8]: 940 nM
Cn1c(=O)c2[nH]c(C34CC5CC(CC3C5)C4)nc2n(C)c1=O | 41 | – | –

SMILES | Ki (Adenosine receptor A1 [1]) [nM] | Ki (Adenosine A2 receptor [2]) [nM] | also measured
CCCn1c(=O)c2nc(C3c4ccccc4-c4ccccc43)[nH]c2n(CCC)c1=O | – | – | Ki (Adenosine receptor A1 [9]): 2900 nM; Ki (Adenosine A2 receptor [6]): > 100000 nM
CCCn1c(=O)c2nc(C(C)(O)CC)[nH]c2n(CCC)c1=O (configuration not stated) | 240 | 21000 | –
CCCn1c(=O)c2nc(C3CC4CCC3C4)[nH]c2n(CCC)c1=O (configuration not stated) | – | – | Ki (Adenosine receptor A1 [4]): 4.4 nM
CCCn1c(=O)c2nc(-c3cc4ccccc4s3)[nH]c2n(CCC)c1=O | > 100000 | > 100000 | –
CCCC(CCC)Nc1ncnc2c1ncn2C1O[C@H](CO)[C@@H](O)[C@H]1O (some centres not stated) | 3.3 | – | –
CCCn1c(=O)c2nc(C(C)(C)CC)[nH]c2n(CCC)c1=O | 23 | 1000 | –
CCCn1c(=O)c2nc([C@@H]3CC4CCC3C4)[nH]c2n(CCC)c1=O (some centres not stated) | 3.8 | 440 | –
Cn1c(=O)c2c(ncn2C)n(C)c1=O [CAFFEINE] | 100000 | – | –
OC[C@H]1OC(n2cnc3c(NC45C[C@H]6C[C@@H](C4)C[C@@H](C5)C6)ncnc32)[C@H](O)[C@@H]1O (some centres not stated) | 73 | – | –
CC[C@H](C)Nc1ncnc2c1ncn2C1O[C@H](CO)[C@@H](O)[C@H]1O (single isomer, unassigned) | – | – | Ki (Adenosine receptor A1 [4]): 0.8 nM
CCCn1c(=O)c2nc(-c3cc4ccccc4o3)[nH]c2n(CCC)c1=O | > 10000 | 1200 | –
CC(C)(C)Nc1ncnc2c1ncn2C1O[C@H](CO)[C@@H](O)[C@H]1O (some centres not stated) | 20 | – | –
CCCn1c(=O)c2nc(C(C)(C)CCC)[nH]c2n(CCC)c1=O | 25 | 2200 | –
CCCn1c(=O)c2nc(CC34C[C@H]5C[C@@H](C3)C[C@@H](C4)C5)[nH]c2n(CCC)c1=O | 880 | > 100000 | –
CC(C)Cn1c(=O)n(C)c(=O)c2[nH]c(C34CC5CC(CC3C5)C4)nc21 | – | – | Ki (Adenosine receptor A1 [4]): 15 nM
CCCn1c(=O)c2nc(-c3csc(C)n3)[nH]c2n(CCC)c1=O | 410 | 2300 | –
CCCn1c(=O)c2nc(-c3cc(S(=O)(=O)[O-])co3)[nH]c2n(CCC)c1=O.[K+] | – | – | Ki (Adenosine receptor A1 [9]): > 10000 nM; Ki (Adenosine A2 receptor [6]): > 10000 nM
CCC(C)(C)Nc1ncnc2c1ncn2C1O[C@H](CO)[C@@H](O)[C@H]1O (some centres not stated) | – | – | Ki (Adenosine receptor A1 [4]): 16 nM
CCCn1c(=O)c2nc([C@H]3CC4C=CC3C4)[nH]c2n(CCC)c1=O (some centres not stated) | 3.4 | 210 | –
CCCn1c(=O)c2nc(C3CCC4CCCC43)[nH]c2n(CCC)c1=O (configuration not stated) | 3.5 | 330 | Ki (Adenosine A2 receptor [6]): 560 nM; Ki (Adenosine receptor A1 [4]): 5.6 nM
CC1(Nc2ncnc3c2ncn3C2O[C@H](CO)[C@@H](O)[C@H]2O)CCCCC1 (some centres not stated) | – | – | Ki [3]: 70 nM
CCCn1c(=O)c2nc(-c3cc4ccccc4n3C)[nH]c2n(CCC)c1=O | > 100000 | > 100000 | –
OC[C@H]1OC(n2cnc3c(NC(C4CC4)C4CC4)ncnc32)[C@H](O)[C@@H]1O (some centres not stated) | – | – | Ki (Adenosine receptor A1 [4]): 0.75 nM
CCC(CC)Nc1ncnc2c1ncn2C1O[C@H](CO)[C@@H](O)[C@H]1O (some centres not stated) | – | – | Ki [3]: 0.75 nM
CCCn1c(=O)c2nc(-c3cccs3)[nH]c2n(CCC)c1=O | 210 | 1900 | –
